Published values from different studies.
Target: Serine/threonine-protein kinase PLK4 (PLK4, Homo sapiens, UniProt O00444)
One construct used (O00444 1-970): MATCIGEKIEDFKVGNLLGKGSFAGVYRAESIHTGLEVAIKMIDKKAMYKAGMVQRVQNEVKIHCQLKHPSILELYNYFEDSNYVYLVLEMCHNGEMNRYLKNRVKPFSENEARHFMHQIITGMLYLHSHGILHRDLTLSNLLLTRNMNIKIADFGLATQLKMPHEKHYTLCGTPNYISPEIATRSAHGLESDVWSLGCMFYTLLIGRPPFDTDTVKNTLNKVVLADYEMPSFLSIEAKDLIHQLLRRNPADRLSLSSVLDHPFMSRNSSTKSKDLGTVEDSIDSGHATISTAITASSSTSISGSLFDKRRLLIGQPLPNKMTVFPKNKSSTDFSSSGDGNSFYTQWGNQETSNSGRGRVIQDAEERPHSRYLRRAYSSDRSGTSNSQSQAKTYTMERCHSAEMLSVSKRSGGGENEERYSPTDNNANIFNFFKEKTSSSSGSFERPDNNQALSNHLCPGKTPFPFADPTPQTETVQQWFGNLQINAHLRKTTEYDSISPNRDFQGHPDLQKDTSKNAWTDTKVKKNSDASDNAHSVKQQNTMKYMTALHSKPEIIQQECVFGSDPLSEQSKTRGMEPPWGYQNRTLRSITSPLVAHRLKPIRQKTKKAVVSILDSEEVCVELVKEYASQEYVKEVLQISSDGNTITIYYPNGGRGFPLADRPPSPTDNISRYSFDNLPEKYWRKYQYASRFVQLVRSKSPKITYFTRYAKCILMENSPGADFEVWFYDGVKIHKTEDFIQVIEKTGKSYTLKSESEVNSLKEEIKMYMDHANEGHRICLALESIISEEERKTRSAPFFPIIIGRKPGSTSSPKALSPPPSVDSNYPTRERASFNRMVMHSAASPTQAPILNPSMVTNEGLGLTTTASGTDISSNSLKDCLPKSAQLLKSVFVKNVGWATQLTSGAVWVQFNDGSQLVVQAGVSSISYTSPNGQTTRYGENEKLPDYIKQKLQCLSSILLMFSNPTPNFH

COc1ccc2oc(-c3ccc4nc(N)oc4c3)c/c(=N\c3ccccc3NC(=O)CCN)c2c1  remaining binding (binding; 1 µM): 98%
C=CC(=O)N1CCC([C@@H]2CCNc3c(C(N)=O)c(-c4ccc(Oc5ccccc5)cc4)nn32)CC1  inhibition (enzyme activity, inhibitor; 1 µM): 1%
C1=C/COCc2cc(ccc2OCCN2CCCC2)Nc2nccc(n2)-c2cccc(c2)COC/1  remaining binding (binding; 0.1 µM): 42%
Cc1ccc(NC(=O)c2ccnc(C(F)(F)F)c2)cc1-c1cc(OCCO)nc(N2CCOCC2)c1  remaining binding (binding, competition with immobilised ligand; 1 µM): 75%
CCCCC(=O)Nc1ccc(-c2ccc3ncn(CCC)c(=O)c3c2)cn1  remaining binding (binding, competition with immobilised ligand; 0.5 µM): 100%
N#Cc1ccc(NC(=O)Nc2ccccc2)cc1  remaining binding (cell-free assay, competition with immobilised ligand; 25 µM): 61%
C[C@H]1CC[C@H](n2c3cnccc3c3cnc(Nc4ccc5c(n4)CCN(C(=O)CO)C5)nc32)CC1  remaining binding (binding, competition with immobilised ligand; 1 µM): 18%
C#Cc1cc(-c2cc(Nc3nc(N[C@@H](C)c4ccc(F)cn4)ncc3Cl)n[nH]2)ccc1C=O  inhibition (enzyme activity, inhibitor; 0.2 µM): 80.7%
C=CC(=O)N1CCC[C@@H](n2nc(-c3ccc(Oc4ccccc4)cc3)c3c(N)ncnc32)C1  inhibition (enzyme activity, inhibitor; 1 µM): 5%
